Calls of active or inactive are those of the source. The rule behind the calls is not given here.
How the values were obtained:
Mus musculus [1] = test: (§1) In vivo inhibition of HSP90 in human GTL16 cells overexpressing c-Met xenografted in CD-1 nude mouse assessed as downregulation of c-Met protein expression at 50 mg/kg, ip administered as q5d/week for 2 weeks starting 3 days after tumor injection measured at 6 hrs post last dose by Western blot analysis; format: functional, organism-based; design: dose 50 mg/kg
A-431 = test: Antitumor activity against human A431 cells overexpressing EGFR xenografted in CD-1 nude mouse assessed as tumor growth inhibition at 50 mg/kg, ip administered as q5d/week for 2 weeks starting 3 days after tumor injection measured on day 5 post last dose relative to vehicle-treated control; format: functional, organism-based; design: dose 50 mg/kg
In short: (§2)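 Female athymic nude mice, 5-6 weeks old; 5 × 10^6 exponentially growing tumor cells inoculated s.c. in right flank. Treatment i.p. from day 3 after tumor injection. Tumor volume measured biweekly as d²·D/2. TVI% = 100 − (mean TV treated/mean TV control × 100), evaluated 5 days after last treatment; Mann-Whitney test vs vehicle group.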

NCI-H460 [2] = test: Cell cycle arrest in human NCI-H460 cells assessed as accumulation at G2/M phase at 2 times IC50 after 24 to 72 hrs by propidium iodide staining-based FACS flow cytometric analysis; format: functional
GTL 16 = test: Antitumor activity against human GTL16 cells overexpressing c-Met xenografted in CD-1 nude mouse assessed as tumor growth inhibition at 50 mg/kg, ip administered as q5d/week for 2 weeks starting 3 days after tumor injection measured on day 5 post last dose relative to vehicle-treated control; format: functional, organism-based; design: dose 50 mg/kg; in short: as §2
[3] = Metabolic stability in human plasma assessed as compound remaining at 5 uM measured at 120 mins by LC/MS analysis; format: ADME, cell-free
In short: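 Compound added to human plasma at 5 µM final and incubated at 37 °C for up to 120 min. Samples quenched in two volumes of chilled acetonitrile and centrifuged at 4 °C. Remaining compound quantified by LC/MS.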

NCI-H460 [4] = test: Induction of apoptosis in human NCI-H460 cells assessed as cell with hypodiploid DNA content at 2 times IC50 after 24 to 72 hrs by propidium iodide staining-based FACS flow cytometric analysis; format: functional
Mus musculus [5] = test: as §1, with “human A431” for “human GTL16”, “overexpressing EGFR” for “overexpressing c-Met”, “of CDK4” for “of c-Met”, “at 2” for “at 6”; format: functional, organism-based; design: dose 50 mg/kg; conditions: A-431
Mus musculus [6] = test: as §1, with “A431” for “GTL16”, “EGFR” for “c-Met”, “2” for “6”; format: functional, organism-based; design: dose 50 mg/kg; conditions: A-431
[7] = Toxicity in ip dosed CD-1 nude mouse xenografted with GTL16 cells overexpressing c-Met administered as q5d/week for 2 weeks starting 3 days after tumor injection measured on day 5 post last dose; format: organism-based; conditions: in vivo
In short: (§3)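 Female athymic nude mice, 5–6 weeks old, implanted s.c. in the right flank with 5 × 10^6 exponentially growing tumour cells and given i.p. doses (mg/10 mL/kg) over 2 weeks starting 3 days after implantation. Toxicity endpoints were maximum body weight loss, BWL% = 100 − [(mean BW day x / mean BW day 1) × 100], and deaths occurring before the first control death.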

Mus musculus [8] = test: as §1, with “of CDK4” for “of c-Met”; format: functional, organism-based; design: dose 50 mg/kg
Mus musculus [9] = test: In vivo inhibition of HSP90 in human A431 cells overexpressing EGFR xenografted in CD-1 nude mouse assessed as downregulation of AKT protein expression at 50 mg/kg, ip administered as q5d/week for 2 weeks starting 3 days after tumor injection measured at 2 hrs post last dose by Western blot analysis; format: functional, organism-based; design: dose 50 mg/kg; conditions: A-431
Mus musculus [10] = test: as §1, with “of AKT” for “of c-Met”; format: functional, organism-based; design: dose 50 mg/kg
Mus musculus [11] = test: In vivo inhibition of HSP90 in human A431 cells overexpressing EGFR xenografted in CD-1 nude mouse assessed as induction of HSP70 protein expression at 50 mg/kg, ip administered as q5d/week for 2 weeks starting 3 days after tumor injection measured at 2 hrs post last dose by Western blot analysis; format: functional, organism-based; design: dose 50 mg/kg; conditions: A-431
Mus musculus [12] = test: In vivo inhibition of HSP90 in human GTL16 cells overexpressing c-Met xenografted in CD-1 nude mouse assessed as induction of HSP70 protein expression at 50 mg/kg, ip administered as q5d/week for 2 weeks starting 3 days after tumor injection measured at 6 hrs post last dose by Western blot analysis; format: functional, organism-based; design: dose 50 mg/kg
[13] = Toxicity in ip dosed CD-1 nude mouse xenografted with human A431 cells overexpressing EGFR administered as q5d/week for 2 weeks starting 3 days after tumor injection measured on day 5 post last dose; format: organism-based, A-431; conditions: in vivo; in short: as §3
[14] = molecular target: Histone deacetylase 3/Nuclear receptor corepressor 2 (HDAC3/NCoR2) (Homo sapiens, UniProt O15379); test: Inhibition of human HDAC-3/NCOR2 using RHKK(Ac) as substrate by fluorescence assay; format: protein-complex assay
Histone deacetylase 4 = Histone deacetylase 4 (Homo sapiens, UniProt P56524); test: Inhibition of human HDAC-4 using RHKK(Ac) as substrate by fluorescence assay
Histone deacetylase 5 = Histone deacetylase 5 (Homo sapiens, UniProt Q9UQL6); test: Inhibition of human HDAC-5 using RHKK(Ac) as substrate by fluorescence assay
Histone deacetylase 8 = molecular target: T1, Histone deacetylase 8 (Homo sapiens, UniProt Q9BY41); test: Inhibition of human HDAC-8 using RHKK(Ac) as substrate by fluorescence assay
T1 sequence (Q9BY41 whole entry): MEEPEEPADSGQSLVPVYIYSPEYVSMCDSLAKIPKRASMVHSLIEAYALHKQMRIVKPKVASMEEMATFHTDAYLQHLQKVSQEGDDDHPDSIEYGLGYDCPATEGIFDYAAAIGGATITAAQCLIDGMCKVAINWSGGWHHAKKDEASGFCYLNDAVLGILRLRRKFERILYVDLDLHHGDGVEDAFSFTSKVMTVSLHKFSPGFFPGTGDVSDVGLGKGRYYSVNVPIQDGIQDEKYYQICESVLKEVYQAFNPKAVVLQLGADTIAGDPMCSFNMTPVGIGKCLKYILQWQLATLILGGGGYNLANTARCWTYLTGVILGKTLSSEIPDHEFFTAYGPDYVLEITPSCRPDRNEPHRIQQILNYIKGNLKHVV

Histone deacetylase 1 = Histone deacetylase 1 (Homo sapiens, UniProt Q13547); test: Inhibition of human HDAC-1 using RHKK(Ac) as substrate by fluorescence assay
[15] = molecular target: T2, Polyamine deacetylase HDAC10 (Homo sapiens, UniProt Q969S8); test: Inhibition of human HDAC-10 using RHKK(Ac) as substrate by fluorescence assay
T2 sequence (Q969S8 whole entry): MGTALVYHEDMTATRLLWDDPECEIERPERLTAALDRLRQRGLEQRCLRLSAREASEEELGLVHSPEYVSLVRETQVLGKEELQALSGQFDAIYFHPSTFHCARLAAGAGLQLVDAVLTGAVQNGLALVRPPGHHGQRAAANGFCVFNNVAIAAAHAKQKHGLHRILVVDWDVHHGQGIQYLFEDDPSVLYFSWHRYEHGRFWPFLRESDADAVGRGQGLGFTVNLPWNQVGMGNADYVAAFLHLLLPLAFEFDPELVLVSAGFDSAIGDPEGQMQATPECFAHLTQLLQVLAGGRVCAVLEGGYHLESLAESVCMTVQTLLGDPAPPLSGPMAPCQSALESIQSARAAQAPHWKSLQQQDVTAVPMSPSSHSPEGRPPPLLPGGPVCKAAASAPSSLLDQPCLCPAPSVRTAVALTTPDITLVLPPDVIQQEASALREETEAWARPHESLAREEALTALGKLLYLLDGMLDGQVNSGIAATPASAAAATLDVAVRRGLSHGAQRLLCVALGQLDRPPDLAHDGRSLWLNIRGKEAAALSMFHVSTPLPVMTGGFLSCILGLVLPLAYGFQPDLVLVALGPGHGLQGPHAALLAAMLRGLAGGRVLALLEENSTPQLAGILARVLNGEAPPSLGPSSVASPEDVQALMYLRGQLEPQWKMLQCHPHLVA

[16] = molecular target: Heat shock protein HSP 90-alpha (Homo sapiens, UniProt P07900); test: Displacement of GM-FITC from full-length recombinant human Hsp90-alpha after 4 hrs by fluorescence polarization assay
[17] = molecular target: T3, Protein deacetylase HDAC6 (Homo sapiens, UniProt Q9UBN7); test: Inhibition of human HDAC-6 using RHKK(Ac) as substrate by fluorescence assay
T3 sequence (Q9UBN7 whole entry): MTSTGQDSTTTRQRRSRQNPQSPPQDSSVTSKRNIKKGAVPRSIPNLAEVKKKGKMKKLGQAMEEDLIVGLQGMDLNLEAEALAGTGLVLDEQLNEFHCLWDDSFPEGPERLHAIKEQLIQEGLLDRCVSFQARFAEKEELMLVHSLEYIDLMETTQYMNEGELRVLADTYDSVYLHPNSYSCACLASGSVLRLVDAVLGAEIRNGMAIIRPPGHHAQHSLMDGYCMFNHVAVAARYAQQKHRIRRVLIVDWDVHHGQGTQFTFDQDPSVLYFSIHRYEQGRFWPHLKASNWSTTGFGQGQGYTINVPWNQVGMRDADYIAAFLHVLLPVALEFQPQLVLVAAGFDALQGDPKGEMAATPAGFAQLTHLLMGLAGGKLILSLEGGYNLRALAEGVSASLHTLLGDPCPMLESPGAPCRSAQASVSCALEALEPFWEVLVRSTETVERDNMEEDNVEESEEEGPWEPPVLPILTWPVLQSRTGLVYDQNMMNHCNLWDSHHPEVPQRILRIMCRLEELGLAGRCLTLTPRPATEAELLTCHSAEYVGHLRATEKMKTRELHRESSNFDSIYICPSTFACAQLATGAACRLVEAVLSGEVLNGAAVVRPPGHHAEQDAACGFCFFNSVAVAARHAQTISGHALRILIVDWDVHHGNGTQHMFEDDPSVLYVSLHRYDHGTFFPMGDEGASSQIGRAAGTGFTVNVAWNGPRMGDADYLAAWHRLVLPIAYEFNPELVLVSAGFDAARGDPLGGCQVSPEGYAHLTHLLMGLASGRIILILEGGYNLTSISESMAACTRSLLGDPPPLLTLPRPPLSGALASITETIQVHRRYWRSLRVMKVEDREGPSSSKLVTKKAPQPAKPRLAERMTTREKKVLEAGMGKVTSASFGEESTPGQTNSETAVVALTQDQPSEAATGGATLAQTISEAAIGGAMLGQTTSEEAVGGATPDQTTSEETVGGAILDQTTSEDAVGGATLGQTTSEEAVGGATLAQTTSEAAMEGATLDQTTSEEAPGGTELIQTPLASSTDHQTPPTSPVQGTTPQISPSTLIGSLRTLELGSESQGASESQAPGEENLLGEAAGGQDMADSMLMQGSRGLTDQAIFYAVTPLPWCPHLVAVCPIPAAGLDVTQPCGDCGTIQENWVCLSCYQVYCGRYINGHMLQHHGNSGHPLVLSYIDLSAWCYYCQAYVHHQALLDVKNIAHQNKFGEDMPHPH

Histone deacetylase 2 = Histone deacetylase 2 (Homo sapiens, UniProt Q92769); test: Inhibition of human HDAC-2 using RHKK(Ac) as substrate by fluorescence assay
NCI-H460 [18] = test: Cytotoxicity against human NCI-H460 cells assessed as growth inhibition after 72 hrs by SRB assay; format: functional, cell-based; conditions: NCI-H460, 72 h
In short: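 NCI-H460 cells grown in RPMI-1640 with 10% heat-inactivated FBS, seeded at about 10% confluence and allowed 24 h recovery. Exposed to graded drug concentrations or solvent for 72 h. Surviving fraction measured by sulforhodamine B. IC50 is the concentration giving a 50% drop in cell number vs vehicle, from dose-response curve fitting; mean of n=4 with SD.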

Histone deacetylase 11 = molecular target: T4, Histone deacetylase 11 (Homo sapiens, UniProt Q96DB2); test: Inhibition of human HDAC-11 using RHKK(Ac) as substrate by fluorescence assay
T4 sequence (Q96DB2 whole entry): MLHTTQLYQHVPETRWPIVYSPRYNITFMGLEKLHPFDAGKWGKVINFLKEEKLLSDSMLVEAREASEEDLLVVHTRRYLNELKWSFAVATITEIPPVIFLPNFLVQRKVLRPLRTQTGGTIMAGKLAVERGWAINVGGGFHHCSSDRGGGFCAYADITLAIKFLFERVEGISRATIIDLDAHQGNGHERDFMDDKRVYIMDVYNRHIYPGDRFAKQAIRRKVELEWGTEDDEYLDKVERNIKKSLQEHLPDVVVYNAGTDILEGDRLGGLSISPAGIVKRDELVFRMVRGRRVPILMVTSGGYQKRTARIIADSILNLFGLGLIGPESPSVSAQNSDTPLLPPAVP

Sequence of Histone deacetylase 4 (P56524 whole entry): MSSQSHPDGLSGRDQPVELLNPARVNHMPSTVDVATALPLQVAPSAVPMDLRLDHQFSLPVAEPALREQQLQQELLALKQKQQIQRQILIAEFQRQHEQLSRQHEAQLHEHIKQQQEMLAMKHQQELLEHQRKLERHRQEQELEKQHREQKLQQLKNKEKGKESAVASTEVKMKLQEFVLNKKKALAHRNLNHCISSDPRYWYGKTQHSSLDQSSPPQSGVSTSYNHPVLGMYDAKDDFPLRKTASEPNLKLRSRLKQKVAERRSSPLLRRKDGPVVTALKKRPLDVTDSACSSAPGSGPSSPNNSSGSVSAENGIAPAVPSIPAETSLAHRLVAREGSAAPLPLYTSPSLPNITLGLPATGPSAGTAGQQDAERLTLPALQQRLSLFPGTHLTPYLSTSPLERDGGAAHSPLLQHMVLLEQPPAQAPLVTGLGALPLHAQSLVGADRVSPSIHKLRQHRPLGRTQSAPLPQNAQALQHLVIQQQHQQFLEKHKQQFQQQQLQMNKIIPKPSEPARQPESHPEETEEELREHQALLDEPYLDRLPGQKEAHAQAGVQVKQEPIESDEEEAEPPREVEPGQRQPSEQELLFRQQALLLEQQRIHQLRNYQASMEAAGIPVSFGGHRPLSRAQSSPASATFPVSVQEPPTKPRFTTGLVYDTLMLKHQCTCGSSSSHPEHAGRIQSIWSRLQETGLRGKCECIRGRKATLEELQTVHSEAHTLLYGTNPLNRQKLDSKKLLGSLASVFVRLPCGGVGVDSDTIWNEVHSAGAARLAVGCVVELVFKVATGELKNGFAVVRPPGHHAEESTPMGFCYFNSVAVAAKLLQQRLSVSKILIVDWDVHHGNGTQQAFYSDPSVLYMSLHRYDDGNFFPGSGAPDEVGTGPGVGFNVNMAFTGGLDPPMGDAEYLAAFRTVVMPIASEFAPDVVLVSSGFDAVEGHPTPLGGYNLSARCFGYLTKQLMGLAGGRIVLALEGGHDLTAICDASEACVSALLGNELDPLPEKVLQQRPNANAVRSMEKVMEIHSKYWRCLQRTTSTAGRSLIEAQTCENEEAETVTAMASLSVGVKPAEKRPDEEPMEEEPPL
Sequence of Histone deacetylase 3/Nuclear receptor corepressor 2 (HDAC3/NCoR2) (O15379 whole entry): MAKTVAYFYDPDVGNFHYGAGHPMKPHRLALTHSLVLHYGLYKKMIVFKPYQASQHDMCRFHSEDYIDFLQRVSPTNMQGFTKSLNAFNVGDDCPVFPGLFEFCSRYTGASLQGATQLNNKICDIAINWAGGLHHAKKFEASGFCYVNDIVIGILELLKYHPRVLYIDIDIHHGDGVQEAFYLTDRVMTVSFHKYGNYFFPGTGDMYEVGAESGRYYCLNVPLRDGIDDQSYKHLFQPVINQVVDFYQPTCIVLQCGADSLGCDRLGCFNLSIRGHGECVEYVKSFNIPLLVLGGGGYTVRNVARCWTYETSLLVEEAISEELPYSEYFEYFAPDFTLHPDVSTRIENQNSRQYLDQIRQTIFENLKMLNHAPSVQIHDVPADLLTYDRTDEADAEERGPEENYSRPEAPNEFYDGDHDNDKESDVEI
Sequence of Histone deacetylase 3/Nuclear receptor corepressor 2 (HDAC3/NCoR2) (Q9Y618 whole entry, further chain): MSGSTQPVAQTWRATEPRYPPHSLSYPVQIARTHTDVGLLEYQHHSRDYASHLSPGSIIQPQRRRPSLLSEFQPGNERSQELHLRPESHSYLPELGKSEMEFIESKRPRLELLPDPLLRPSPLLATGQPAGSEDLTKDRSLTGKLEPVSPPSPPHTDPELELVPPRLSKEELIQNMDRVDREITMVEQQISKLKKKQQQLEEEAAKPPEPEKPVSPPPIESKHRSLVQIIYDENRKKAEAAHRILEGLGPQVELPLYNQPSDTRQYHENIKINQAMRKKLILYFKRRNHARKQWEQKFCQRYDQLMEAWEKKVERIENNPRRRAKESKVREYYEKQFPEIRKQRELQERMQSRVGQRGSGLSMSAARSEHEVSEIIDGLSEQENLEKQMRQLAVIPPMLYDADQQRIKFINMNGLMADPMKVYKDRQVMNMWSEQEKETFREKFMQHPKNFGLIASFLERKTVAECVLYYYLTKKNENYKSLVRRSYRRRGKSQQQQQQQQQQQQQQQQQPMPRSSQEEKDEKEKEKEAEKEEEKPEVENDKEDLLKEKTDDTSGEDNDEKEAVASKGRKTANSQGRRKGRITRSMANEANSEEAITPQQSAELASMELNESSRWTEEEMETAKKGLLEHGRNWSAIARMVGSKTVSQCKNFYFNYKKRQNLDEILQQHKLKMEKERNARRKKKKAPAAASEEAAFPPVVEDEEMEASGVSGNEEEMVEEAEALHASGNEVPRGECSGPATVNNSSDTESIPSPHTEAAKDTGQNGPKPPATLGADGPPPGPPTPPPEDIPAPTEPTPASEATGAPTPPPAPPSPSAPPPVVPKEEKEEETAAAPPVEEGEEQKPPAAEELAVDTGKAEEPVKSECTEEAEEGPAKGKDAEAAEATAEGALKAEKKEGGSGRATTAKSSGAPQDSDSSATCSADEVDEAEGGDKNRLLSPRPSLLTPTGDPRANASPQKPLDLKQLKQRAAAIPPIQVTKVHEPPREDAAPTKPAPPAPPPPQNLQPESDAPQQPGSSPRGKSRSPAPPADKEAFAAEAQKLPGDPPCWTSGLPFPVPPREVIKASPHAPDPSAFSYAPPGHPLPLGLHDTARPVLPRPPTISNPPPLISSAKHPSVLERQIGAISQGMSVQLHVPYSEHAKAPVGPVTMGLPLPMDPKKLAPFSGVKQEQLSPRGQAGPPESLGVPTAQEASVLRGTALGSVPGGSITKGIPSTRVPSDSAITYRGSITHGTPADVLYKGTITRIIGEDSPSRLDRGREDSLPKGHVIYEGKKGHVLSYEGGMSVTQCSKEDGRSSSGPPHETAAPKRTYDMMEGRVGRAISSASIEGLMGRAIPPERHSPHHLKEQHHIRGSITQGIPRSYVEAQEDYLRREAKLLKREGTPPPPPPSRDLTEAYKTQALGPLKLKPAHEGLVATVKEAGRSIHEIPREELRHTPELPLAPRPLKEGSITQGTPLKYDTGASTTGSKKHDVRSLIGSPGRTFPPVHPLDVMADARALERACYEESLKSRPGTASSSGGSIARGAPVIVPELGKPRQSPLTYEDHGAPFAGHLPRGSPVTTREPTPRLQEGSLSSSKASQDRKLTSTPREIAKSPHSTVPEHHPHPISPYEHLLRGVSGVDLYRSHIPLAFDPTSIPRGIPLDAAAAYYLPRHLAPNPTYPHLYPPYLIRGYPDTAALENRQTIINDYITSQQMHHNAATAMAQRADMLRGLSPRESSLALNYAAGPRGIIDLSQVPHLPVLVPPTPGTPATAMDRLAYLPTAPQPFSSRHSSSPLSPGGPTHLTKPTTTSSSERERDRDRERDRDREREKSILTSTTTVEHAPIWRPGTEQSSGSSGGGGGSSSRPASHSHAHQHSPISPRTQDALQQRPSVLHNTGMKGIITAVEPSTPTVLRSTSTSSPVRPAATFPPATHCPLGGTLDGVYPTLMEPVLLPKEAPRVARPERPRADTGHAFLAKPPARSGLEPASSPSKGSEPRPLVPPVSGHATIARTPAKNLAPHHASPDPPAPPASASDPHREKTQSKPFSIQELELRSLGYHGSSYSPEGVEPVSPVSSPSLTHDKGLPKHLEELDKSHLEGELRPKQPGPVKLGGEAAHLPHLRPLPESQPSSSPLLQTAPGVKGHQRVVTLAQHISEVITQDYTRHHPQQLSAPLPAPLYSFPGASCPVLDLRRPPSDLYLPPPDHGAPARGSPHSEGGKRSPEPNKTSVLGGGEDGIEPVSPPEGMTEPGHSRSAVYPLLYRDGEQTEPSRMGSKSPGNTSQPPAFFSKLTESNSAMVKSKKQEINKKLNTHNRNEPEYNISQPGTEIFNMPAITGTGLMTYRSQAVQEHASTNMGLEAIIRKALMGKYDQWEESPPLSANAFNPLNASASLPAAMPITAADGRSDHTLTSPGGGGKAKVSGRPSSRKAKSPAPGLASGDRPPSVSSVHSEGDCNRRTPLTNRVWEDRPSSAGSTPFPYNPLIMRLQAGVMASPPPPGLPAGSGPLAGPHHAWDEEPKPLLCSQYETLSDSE
Sequence of Histone deacetylase 1 (Q13547 whole entry): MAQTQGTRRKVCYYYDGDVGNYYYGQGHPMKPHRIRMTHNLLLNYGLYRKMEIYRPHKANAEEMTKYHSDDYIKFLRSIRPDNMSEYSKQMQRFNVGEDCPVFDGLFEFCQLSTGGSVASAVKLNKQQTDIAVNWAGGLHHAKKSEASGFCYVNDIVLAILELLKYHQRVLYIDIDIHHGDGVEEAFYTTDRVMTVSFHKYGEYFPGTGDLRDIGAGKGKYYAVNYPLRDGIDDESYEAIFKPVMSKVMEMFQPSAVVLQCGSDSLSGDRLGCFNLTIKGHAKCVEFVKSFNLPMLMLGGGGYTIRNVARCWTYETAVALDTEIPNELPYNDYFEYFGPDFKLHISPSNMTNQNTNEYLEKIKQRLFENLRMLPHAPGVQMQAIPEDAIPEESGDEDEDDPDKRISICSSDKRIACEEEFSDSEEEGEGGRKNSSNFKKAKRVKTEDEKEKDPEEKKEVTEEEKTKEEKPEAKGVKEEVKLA
Sequence of Histone deacetylase 2 (Q92769 whole entry): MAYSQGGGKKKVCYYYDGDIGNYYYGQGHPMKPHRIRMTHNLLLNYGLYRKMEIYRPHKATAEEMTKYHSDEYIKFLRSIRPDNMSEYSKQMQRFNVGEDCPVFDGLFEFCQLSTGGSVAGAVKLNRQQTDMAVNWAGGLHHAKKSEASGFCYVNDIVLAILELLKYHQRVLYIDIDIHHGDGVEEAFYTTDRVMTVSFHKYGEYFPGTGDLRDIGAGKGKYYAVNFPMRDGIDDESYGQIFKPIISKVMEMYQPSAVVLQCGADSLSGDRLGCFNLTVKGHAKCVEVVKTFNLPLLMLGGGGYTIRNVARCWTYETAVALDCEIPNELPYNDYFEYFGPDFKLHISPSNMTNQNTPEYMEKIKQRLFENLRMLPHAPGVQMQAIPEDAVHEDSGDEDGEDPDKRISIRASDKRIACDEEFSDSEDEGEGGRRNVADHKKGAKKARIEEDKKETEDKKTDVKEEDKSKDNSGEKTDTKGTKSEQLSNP

Q: Which results are given for `CCNC(=O)c1noc(-c2cc(C(C)C)c(O)cc2O)c1-c1ccc(CN2CCOCC2)cc1` [LUMINESPIB]?
A: inhibition (Mus musculus [1]): Active; TGI (A-431): Active; Activity (NCI-H460 [2]): Active; TGI (GTL 16): Active; remaining at 2 h, 5 µM [3]: 56%; Activity (NCI-H460 [4]): Active; inhibition (Mus musculus [5]): Active; inhibition (Mus musculus [6]): Active; MTD at 2 weeks [7]: 50 mg/kg; inhibition (Mus musculus [8]): Active; inhibition (Mus musculus [9]): Active; inhibition (Mus musculus [10]): Active; inhibition (Mus musculus [11]): Active; inhibition (Mus musculus [12]): Active; MTD at 2 weeks [13]: 50 mg/kg

Q: Which IC50 [14] does the source give for `CC(C)c1cc(-n2nnc(C(=O)NCCCCCCC(=O)NO)c2-c2ccc(CN3CCOCC3)cc2)c(O)cc1O` here?
A: Its IC50 is 2790 nM.

Q: And the IC50 (Histone deacetylase 4)?
A: The IC50 was 71.5 µM.

Q: What about the IC50 (Histone deacetylase 5) of the same compound?
A: Its IC50 is 1910 nM.

Q: What about the IC50 (Histone deacetylase 8) of the same compound?
A: Its IC50 is 717 nM.

Q: And the IC50 (Histone deacetylase 1)?
A: The IC50 was 3.1 µM.

Q: What about the IC50 [15] of the same compound?
A: Its IC50 is 3.22 µM.

Q: And the IC50 [16]?
A: Its IC50 is 31 nM.

Q: And the IC50 [17]?
A: Its IC50 is 12 nM.

Q: And the IC50 (Histone deacetylase 2)?
A: Its IC50 is 5.61 µM.

Q: And the IC50 (NCI-H460 [18])?
A: The IC50 was > 1000 nM.

Q: What about the IC50 (Histone deacetylase 11) of the same compound?
A: Its IC50 is 1770 nM.
